TWEAK-Fn14 inh: inhibitors of TWEAK-Fn14 interaction signaling; inhibition, % at 10 µM; TWEAK-stimulated Fn14 reporter cells, luciferase luminescence, 8 h; 2% of 360,000 active; in the data active = inhibition above about 50%
CaV13 FRET inh: Primary screen for inhibitors of IQ motif and Ca2+-dependent inactivation inhibitor domain binding in CACNA1D, Förster resonance energy transfer in living cells, …; inhibition, % at 12.3 µM; HEK cells, CFP/YFP FRET ICDI-IQ, plate reader, 10 min; percent FRET-ratio fall versus neutral wells; 0.098% of 340,000 active; AID 743397;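 active = mean replicate inhibition of at least 30% and at least 1% of replicates passing that level; inconclusive = only one of the two criteria is met; inactive = neither criterion is met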;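 note: 0% = median of the neutral control wells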
LGR2 antag: blocks bursicon-induced cAMP signaling via Drosophila LGR2. inhibition, % at 9.99 µM. 0.35% of 380,000 active. HEK293 LGR2, CRE-luciferase, bursicon-stimulated, 4 h. AID 720647;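 active = drop in luminescence signal, shown as inhibition above about 50% in the replicate tests, limit read from the data, passing the limit was not always enough; inconclusive = probably only some replicates passing the limit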;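 note: agonist challenge used bursicon conditioned medium at about half maximal strength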
Xi reactivation: reactivates the inactive X chromosome in mouse fibroblasts; 0.055% of 360,000 active; XiGFP mouse fibroblasts, % GFP-positive cells imaging, 3 d; cells co-treated with 5-aza-dC sensitizer; scaled so ellipticine positive control = 100%; activation, % at 7.58 µM;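 active = mean normalized replicate activation at least 10% and every replicate at or above 10%; inconclusive = only one of the two criteria met; inactive = mean below 10% and not all replicates reach 10%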;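 note: 0% = median of on-plate neutral control wells and 100% = ellipticine 6 µM median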
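System: XiGFP fibroblasts, SV40-immortalized. Medium: DMEM plus 5-aza-dC sensitizer. Doses: single point. Timing: 3 d treatment, 15 min room-temperature fixation. Control set: ellipticine 6 µM.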
TROY signal inh: blocks TROY-dependent signaling in reporter cells; Q293 LMP1-TROYcd NF-kB luciferase reporter, 4 h; inhibition, % at 10 µM; 0.98% of 360,000 active;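 active = compounds whose plate-normalised and pattern-corrected inhibition of the luciferase reporter signal at the single screening dose is 50% or more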
* marks the source's active call; other numbers are inactive results; ? = inconclusive; nt = not tested or not shown. Compounds with a hit are over-represented: about 2% of the library has one in this group of screens.

SMILES | TWEAK-Fn14 inh | CaV13 FRET inh | LGR2 antag | Xi reactivation | TROY signal inh
Cc1cc(C)cc(N2C(=O)NC(=O)/C(=C/c3cccn3-c3ccc(Cl)cc3)C2=O)c1 | 103.7* | -13.6 | ? | 0.0 | 69.2*
Cc1cccc(N2C(=O)NC(=O)/C(=C\C=C\c3ccco3)C2=O)c1 | -12.6 | -6.2 | 14.9 | 0.0 | 4.3
COC(=O)[C@@H]1[C@@H](CO)[C@@H]2Cn3c(cccc3=O)[C@H]1N2Cc1nccs1 | nt | nt | -6.8 | 0.2 | nt
CC(C)(C)n1cccc1/C=C1\C(=O)NC(=O)N(c2ccccc2)C1=O | -4.9 | -2.6 | -12.7 | 0.1 | -17.4
O=C1CNC[C@H]2[C@@H](c3ccc(Br)cc3)[C@@H](CO)N12 | nt | nt | 7.5 | 0.1 | nt
Cc1cc(OCC(=O)N2CCC(C(N)=O)CC2)c2c3c(c(=O)oc2c1)CCCC3 | 90.8* | nt | nt | nt | 5.4
CC=Cc1ccc2n(c1=O)C[C@@H]1[C@@H](CO)[C@H](C(=O)O)[C@H]2N1S(=O)(=O)c1ccccc1C (mixture of isomers) | nt | nt | 9.0 | 0.5 | nt
CCN(CC)c1ccc(N=Cc2c(O)n(CCc3ccc(OC)c(OC)c3)c(=O)[nH]c2=O)cc1 | 51.8* | -5.6 | 51.0* | 5.9 | 37.5
COC(=O)[C@@H]1[C@@H](CO)[C@@H]2Cn3c(ccc(-c4ccccc4F)c3=O)[C@H]1N2 | nt | nt | -13.3 | 0.0 | nt
CCCCCCOc1ccc(CN2CCN(CCO)CC2)cc1 | 43.3 | -5.5 | 34.4 | nt | 56.3*
COC1CC2C=C(C)C=CC=CC(=O)NC(c3ccccc3)CC=CCCC(O)CC(=O)C2=C1O (stereo not drawn) | 60.3* | -6.7 | 22.1 | 0.9 | 49.9
C=C1C(=O)O[C@@H]2C[C@@H](C)[C@@H]3C=CC(=O)[C@@]3(C)[C@@H](OC(=O)CC(=O)O[C@H]3[C@@H]4C(=C)C(=O)O[C@@H]4C[C@@H](C)[C@@H]4C=CC(=O)[C@]43C)[C@H]12 | 105.3* | -11.1 | nt | 1.1 | 89.3*
C/C(=C\c1ccc(N(C)C)cc1)[N+](=O)[O-] | 46.4 | -8.2 | 95.8* | nt | 3.9
CC(=O)OC1CC2OC3C=C(C)CCC3(C)C1(C)C21CO1 (stereo not drawn) | 98.1* | nt | 103.8* | nt | 83.7*
COc1ccc(S(=O)(=O)NC(CC(=O)N2CCC3(CC2)OCCO3)c2ccco2)cc1 (stereo not drawn) | 90.4* | -4.5 | nt | nt | 15.1
CC(=O)O[C@H]1C[C@@H]2OC3C=C(C)CCC3(C)[C@@]1(C)[C@@]21CO1 (stereo partly drawn) | 96.9* | -14.9 | 102.4* | 0.5 | 78.2*
Nc1ccc(C2(c3ccc(N)cc3)c3ccccc3-c3ccccc32)cc1 | 82.5* | 1.0 | 11.6 | 0.1 | 28.1
O=C(Cc1ccccn1)N1CCCCN2[C@H](C1)[C@@H](c1ccc(-c3ccccc3F)cc1)[C@@H]2CO | nt | nt | -7.9 | ? | nt
CCCCCn1c(NC(=O)c2ccco2)c(C(=O)OCC)c2nc3ccccc3nc21 | 81.1* | nt | nt | nt | 61.6*
CC(=O)N1C[C@@H]2C(c3ccc(Br)cc3)[C@H](C1)N2CC1CC1 (stereo partly drawn) | nt | nt | nt | 0.2 | nt
Cc1cccc(N2C(=O)NC(=O)/C(=C\c3cccn3-c3ccc(Cl)cc3)C2=O)c1 | 61.1* | -5.2 | 60.1* | nt | 30.5
COc1cc(OC)c(OC)cc1CN1CCN(C(=O)Cc2ccccc2)CC1 | 96.6* | -2.5 | 4.4 | 0.0 | 5.4
CC1Oc2cc3c(-c4c(O)cc(O)c5c(O)c6c(cc45)OC(C)C(C)C6=O)c(O)cc(O)c3c(O)c2C(=O)C1C (stereo not drawn) | 68.3* | nt | nt | nt | 12.5
CN1C2CN(CC(F)(F)F)CC1C2c1ccc(Br)cc1 (stereo not drawn) | nt | nt | nt | 0.3 | nt
CN1C(=O)C(C2c3ccccc3C(=O)N2Cc2ccccc2)C(=O)N(C)C1=O (stereo not drawn) | 11.2 | -0.8 | nt | nt | 51.1*
SMILES | TWEAK-Fn14 inh | CaV13 FRET inh | LGR2 antag | Xi reactivation | TROY signal inh
Oc1c(Br)c(Br)c(Br)c(Br)c1Br | 1.6 | nt | nt | nt | 71.2*
C=C1C(=O)[C@@]23C[C@H]4[C@@H]5[C@@]6(C)CCC[C@@]57[C@@H]2[C@@H](O)[C@@H]1C[C@H]3[C@H]7N4C6 | 49.6 | nt | 59.0* | nt | 16.3
O=C1CNC[C@@H]2[C@H](c3ccc(Br)cc3)[C@@H](CO)N12 | nt | nt | 3.5 | 0.0 | nt
COc1ccc(-n2c(/C=C/c3ccc(O)c(O)c3)nc3ccccc3c2=O)cc1 | 17.0 | -9.1 | 9.0 | 0.2 | -4.7
CCn1c(O)c(C=Nc2ccc(S(N)(=O)=O)cc2)c(=O)[nH]c1=S | 20.8 | -4.8 | -6.7 | -0.1 | 52.5*
C[C@H]1CCC[C@@H](O)CCC/C=C/c2cc(O)cc(O)c2C(=O)O1 | 59.0* | -5.4 | 37.7 | nt | 19.7
O=C(Cc1ccccn1)N1CCCCN2[C@H](CO)[C@@H](c3ccc(C#Cc4ccccc4)cc3)[C@@H]2C1 | nt | nt | 21.5 | 0.0 | nt
COc1ccc(C#Cc2ccc([C@H]3[C@H](CO)N4CCCCN(C(=O)Cc5ccncc5)C[C@@H]34)cc2)cc1 | nt | nt | -14.6 | 0.0 | nt
COC(=O)[C@H]1[C@H](CO)[C@H]2Cn3c(ccc(C4=CCCCC4)c3=O)[C@@H]1N2CC1CCCCC1 | nt | nt | -3.0 | 0.6 | nt
COc1cc(/C=C/c2nc3ccccc3c(=O)n2-c2ccc(O)cc2)ccc1O | 54.2* | -25.3 | 15.6 | 0.2 | 27.4
COc1cc2c(cc1OC)CN(c1ccc([N+](=O)[O-])c(C(F)(F)F)c1)CC2 | 74.5* | -2.6 | 93.4* | 0.0 | 19.4
CCCC[C@@H](C)C[C@@H](C)C(=O)N(C)[C@@H](CC(C)C)C(=O)N[C@H](C(=O)N(C)[C@H](C(=O)N1C[C@@H](O)C[C@H]1C(=O)N1C(=O)C=C[C@@H]1C)C(C)C)C(C)OC(C)=O (stereo partly drawn) | 51.5* | nt | nt | nt | -22.3
CC(C)=CCc1c(O)cc2c(c1O)C(=O)CC(c1ccc(O)cc1)O2 (stereo not drawn) | 35.5 | nt | -1.7 | nt | 51.9*
Oc1c(Br)cc(Br)cc1Br | 6.2 | nt | 1.1 | nt | 14.4
COC(=O)[C@H]1[C@H](CO)[C@H]2Cn3c(ccc(C4=CCCC4)c3=O)[C@@H]1N2C(=O)C1CCCCC1 | nt | nt | -4.7 | 0.5 | nt
C=C1C(=O)OC2CC(C)C3C=CC(=O)C3(C)C(O)C12 (stereo not drawn) | 102.0* | nt | nt | nt | 25.9
COC(=O)[C@@H]1[C@@H](CO)[C@@H]2Cn3c(ccc(-c4cccc(OC)c4)c3=O)[C@H]1N2CC1CC1 | nt | nt | -5.5 | 0.3 | nt
CCN1[C@@H]2c3ccc(-c4cccc(C(=O)N(C)C)c4)c(=O)n3C[C@H]1[C@H](CO)[C@H]2C(=O)OC | nt | nt | 0.2 | 0.3 | nt
COc1cc2c(cc1/C=C/[N+](=O)[O-])OCO2 | 63.7* | -19.6 | 103.1* | 0.0 | 61.5*
O=C(Cc1ccncc1)N1CCCCN2[C@H](CO)[C@H](c3ccc(C#Cc4ccccc4F)cc3)[C@H]2C1 | nt | nt | -0.5 | 0.0 | nt

Screening data (PubChem)
